Fewer inactive variants are shown than the library holds.

The labels stand for the following.
B1: tRNA (parent)
chain: GUUCCGUUGGCGUAAUGGUAACGCGUCUCCCUCCUAAGGAGAAGACUGCGGGUUCGAGUCCCGUACGGAACG

In the data set the parent is B1. Kind of data set: yeast fitness relative to wild type (ratio to wild type); higher = fitter; tRNA-Arg(CCU), competitive growth, 37 C, YPD. The essentials:
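Genotype frequency changes were the basis for Darwinian fitness relative to wild type. The frequencies came from 100-nucleotide paired-end sequencing of gene amplicons from the start population and each end population of pooled yeast strains with tRNA-Arg(CCU) gene variants at the native locus. Competition ran in YPD at 37°C for 24 hours in six replicates, genotypes needed ≥ 100 starting reads, and estimates < 0.5 were set to 0.5.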
For the variant GAUCCGUUGGCGUAAUGGUAACGCGUCUCCCCCCUAAGGAGAAGACUGCGGGUUCGAGUCCCGUACGGAACG [U2A U32C], the yeast fitness worked out at 0.954. In the case of GUUCCGUUGGCGUAAUGGUAACGCGUCUCACUCCUAAGGACAAGACUGCGGGUUCGAGUCCCGUACGGCACG [C30A G41C A69C] it was 0.598; in that of GUUCCGUUGGCGUAAUGGUAACGCGUCUCCUUCCUAAGGACACGACUACGGGUUCGAGUGCCGUACGGAACG [C31U G41C A43C G48A C60G], at most 0.5; in that of GUUGCGUUGGCGUAAUGGUCACGCGUCUCAGUCAUAGGGAGAAGACUGAGGGUUCGCGUCCCAUACGGAACG [C4G A20C C30A C31G C34A A37G C49A A57C G63A], at most 0.5. Then GUUCCGUUGGCGUAAUGGUAACGGGUCUCCCUCCUAAGGAGAAGACUGUGGGUUCGUGUCCCGUACGGAACG [C24G C49U A57U], with at most 0.5; and GUUCCGUUGGCGUAAUGGUAACGCGUCUCCCUCCUAACGAGAAGACUGCGGGUUCGAGUCCCGUACGGCACG [G38C A69C], with 0.722. In the case of GUUGCGUUGGCGUAACGGUAACGCGUCUGCCUCCUUAGGAGAAGACUGCGGGUUCGAGUGCCGUACGGAACG [C4G U16C C29G A36U C60G] it was at most 0.5. Regarding GUUCCGUUGGCGUAAUGGUAACGCGUCUCCCUCCUAAGGAGAAGACUGCGGAUUCGAGUCCCGUACCGAACG [G52A G67C], the yeast fitness turned out to be 0.796. In the case of GUUCCGUUGGCGUAGUGGUAACGCGUUUCCCUCCUAAGGAGAAAACUGCGGGUUCCAGUCCCGUACGGAACG [A15G C27U G44A G56C] it was at most 0.5; in that of GAUCUGUUGGCGUAAUGGUAACGCGUCUCCCUCCUAAGGAGAAGACUGCGGGUUCGAGUCCCGCACGGAACG [U2A C5U U64C], 1.06; in that of GUUCCGUUGGCGUGUUGGUAACGCCUCUCCCUCCUAAGGAGAAGACUGCGGGUUCGAGUCCCGUACGGAACG [A14G A15U G25C], at most 0.5. On to GUUCCGUUGGCGUAAUGAUAACGUGUCUCCCUCCUAAGGAGAAGACUGCGGGUUCGAGUCCCGUACGGAACG [G18A C24U], for which the yeast fitness was determined as 0.646. Then GUUCCGUUGGCGUAAUGGUAACGUGGCUCCCUCCUAAGGAGAGGACUGCGGGUUCGAGUCCCGUACGGAACG [C24U U26G A43G], with 0.727; and GUUCCGUUGGCGUAAUGGUAACGCGUCUCCCUCCUAAGGAGAAGACUGCGGGUUCGAGUUCCGUAGGGAACG [C60U C66G], with 0.687; and GUUCCGUUGGCGUAAUGGUAACGCGUCUCCCUCCUAAGGAGAAGACUGCGGGAUCAAGUCCCGUACGGAACG [U53A G56A], with 0.636. Then GUUCCGUUGGCGUAAUGGUAACGGGUCUCCCUCCUGAGGAGAAGACUGCGGGUUAGAGUCCCGUACGGAACG [C24G A36G C55A], with at most 0.5; and GGUCCGUUCGCGUAUUGGCAACGCGUCUCCCUCCUAAGGAGAAGACUGCGGGUUCGAGUCCCGUACGGAACG [U2G G9C A15U U19C], with at most 0.5.

Consider GUUCUGCUGGCGUAAUGGUAACGCGUCUCCCUCCUAAAGAGAAGGCUACGGGUUCGAGUCCCGUACAGAACG [C5U U7C G38A A45G G48A G67A], for which the yeast fitness is at most 0.5.

Regarding GUUCCCUUGGCGUAAUGGUAACGCGUCUCCCUCCUAAGGAGAAGUCUGCGGGUUCGAGUCCCGUACGGAACG [G6C A45U], the yeast fitness came out at 0.823. Consider GUUCCGUUGGCGUAAUGGUAAAGCGUCUCCCUCCUAAGGAGAAGACUGCGGGUUCGUGUCCCGUACAGAACG [C22A A57U G67A], for which the yeast fitness came out at 0.545.

In the case of GUUACGUUGGCGGAAUGGUAACGCGUCUCCCUCCUAAGGAGAAGACUGCGGGUUCGAGUCCCGUACGGAACG [C4A U13G], the yeast fitness came to 0.619. GUUUCGUUGGCGUAAUGGUAACGCGUCUCCCUCCUAAGGACAAGACUGCGGGUUCGAGUCCCGUAAGGAACG [C4U G41C C66A]: the yeast fitness is at most 0.5. In the case of GUUCCGUUGGCGUAAUGGUAUCGCGUCUCCCUCCUAAGGAGAAGACUGCGGGUUCGAGUCCCGGACGGAACG [A21U U64G] it was 0.709. In the case of GUUCCCUUGGCGUAAUGGUAACGCGUCUCCCUCCUAAGGAGAAGACUGCGGGUUCGAGUCCCCUACGGAACG [G6C G63C] it was 0.689; in that of GUUCCGUUGGCGUAAUGGUAACGCGUCUCCCGCCUAAGGAGAAGAAUGCGGGUUCGAGUCCCGUACGGAACG [U32G C46A], 0.667; in that of GUUCCGUUGCCGUAGUGGUAACGCGUCUCCCUCCUAAGGAGAAGACUGCGGGUUCGACUCCCGUACGGAACG [G10C A15G G58C], 0.559. In the case of GUUCCGUUGGUGUAAUGGUACCGCGUCUCCCUCCUAAGGAGGAGACUGCGGGUUCGAGUCUCGUACGGAACG [C11U A21C A42G C61U] it was at most 0.5; in that of GUUCCGUUGGCGUAAUGGUAACGCAUCUCCCUGCUAAGGAGGAGACUGCAGGUUCGAGUCCCGUACGGAACG [G25A C33G A42G G50A], 0.596. Take GUUCCGUUGGCGUAAUGGUAACGCGUCUCCCACCUAAGGAGAAGACUACGGGUUCGAGUCCCGUACGGAACG [U32A G48A]: the yeast fitness came out at 0.673. In the case of GUUCCGUUGGCGUAUUGGUAACACGUCUCCCUCCUAAGGCGAAGACUGCGGGUUCGGGUCUCGUCCGGAACG [A15U G23A A40C A57G C61U A65C] it was 0.629; in that of GUUCCGUUGGCGUAAUGGUAACGUGUCUCCCCCCUAAGGAGAAGACUGCGGGUUCGAGUCCCGUACGGUACG [C24U U32C A69U], 0.818; in that of GUUGCGUUGGCGUAAUCGUAACGCGUCUCCCUGCUAAGGAGAAGACUGCGGGUUCGAGUCCCGUACGGAACG [C4G G17C C33G], at most 0.5.

As to GUGCCGUUGGCGUAACGGUAACGCGUCUCCCUCCUAAGCAGAAGCCUGGGGGUUCGAGUCCCGUACGGAACG [U3G U16C G39C A45C C49G], the yeast fitness was at most 0.5. In the case of GUUCCGCUGGCGUAAUGGUAACGCGUCUCCCUCCUAAGGAGAAGACUGGGGGUUCGAGUCCCGUACGGAACG [U7C C49G] it was 0.774; in that of GUUCCGUUGGCGUAAUGGUACCGCGUCUCCCUCCUAAGGAGAAGACUGCGGGUGGGAGUCCCGUACGGAACG [A21C U54G C55G], 0.585; in that of GUUCCGUUGGUGUAAUGGUAACGCGUCUCCCUCCUAAGGAGGAGACUGCGGGUUCGAGCCUCGUACGGAACG [C11U A42G U59C C61U], at most 0.5.

For the variant GUCCCGUUGGCGUAAUGGUAACGAGUCUUCCUCCUAAGGAGAAGACUGCGGGUUCGAGUCCCGUACUGAACG [U3C C24A C29U G67U], the yeast fitness was determined as 0.522. Then GUUCCGUUGGCGUAAUGGUAACGCGUCUCCCUCCUAAGGAGAAGACUGCGUGUUCGAGUCUCGUACGGAACG [G51U C61U], with 0.747.

(Values after the RNAGym collection of RNA variant scans (doi:10.1126/science.aae0568).)
